# Data: article PMC10913580 (Nature chemistry, 2023)
# Legend:
# [1] = test system: ternary complex between CRBN and off-target ZFP91; experiment: NanoBRET ternary complex formation assay; type: cell-based; details: U2OS cells expressing ZFP91-NLuc and HaloTag-CRBN, 1 μM dose
# How it was run: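 U2OS stably expressing ZFP91–NLuc, transfected with HaloTag–CRBN plasmid (2 μg per 100,000 cells). After 14 h, plated at 3,000 cells/well in phenol-red-free Opti-MEM with 4% FBS. NanoBRET 618 ligand 100 nM final, 18 h; no-ligand control wells. Compound 1 μM final, 15 min; furimazine 10 μM final, 5 min. mBU = (618/460 nm emission) × 1,000, minus no-ligand control.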
# [2] = test system: ZF degrons fused to eGFP in U2OS cells; experiment: Automated imaging assay for degradation of ZF degron-tagged eGFP; type: cell-based; details: 14 stable U2OS ZF reporter cell lines, 24 h, dosing range 4.3 nM to 6 μM
# How it was run: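 U2OS lines stably carrying lentiviral Cilantro 2 reporters (ZF degron–eGFP plus untagged mCherry) under 1 μg ml−1 puromycin. 3,000 cells/well seeded onto compound-preprinted plates; 24 h. PBS wash, 4% paraformaldehyde fix, nuclear stain, eGFP/mCherry imaging. Per-cell eGFP normalized to mCherry, well means to DMSO wells; 1 minus value gives degradation fraction, summed across doses as degradation score. Z′ from controls.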
# ZFP91 [3] = molecular target: T1, ZFP91 (Homo sapiens, UniProt Q96JP5+Q96SW2); experiment: Immunoblot of endogenous ZFP91 in Jurkat cells; type: cell-based
# How it was run: (§1)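 Cells grown in RPMI 1640 with 10% FBS, then compound-treated. Lysis in ice-cold M-PER with protease and phosphatase inhibitors. 20–50 μg protein run on 4–12% Bis-Tris gels and transferred to nitrocellulose. Probed with anti-ZFP91 or anti-IKZF3 primary antibodies (1:1,000), then fluorescent secondaries (1:3,000).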
# SALL4 = SALL4 (Homo sapiens, UniProt Q96SW2+Q9UJQ4); experiment: Global proteomic analysis of KELLY cells treated with PROTACs; type: cell-based; details: 100 nM
# How it was run: (§2)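 Cells were dosed with test compound at 0.1 μM or with DMSO for 5 h, then washed in PBS and snap-frozen. Lysis was in 8 M urea, 50 mM NaCl, 50 mM EPPS pH 8.5 with protease and phosphatase inhibitors, with bead beating. Digestion used LysC (1:50, 12 h, room temperature), then trypsin (1:50, 6 h, 37 °C). Label-free LC-MS followed; abundances were scaled and statistics run with limma.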
# ALK = ALK (Homo sapiens, UniProt P06748+Q96SW2+Q9UM73); experiment: Global proteomic analysis of SU-DHL-1 cells treated with PROTACs; type: cell-based; details: 0.1 μM, 5 h
# How it was run: as §2
# ZFP91 [4] = molecular target: T1, ZFP91; experiment: Immunoblot of endogenous ZFP91 in SU-DHL-1 cells; type: cell-based
# How it was run: as §1
# ZFP91 [5] = molecular target: T1, ZFP91; experiment: Immunoblot of endogenous ZFP91 in H2228 cells; type: cell-based
# How it was run: as §1
# ZFP91 and IKZF3 = experiment: Immunoblot of endogenous ZFP91 and IKZF3 in MM1.S cells; type: cell-based
# How it was run: as §1
# [6] = test system: ZF proteins and other off-targets in MOLT4 and KELLY cells; experiment: MS-based global proteomics of MOLT4 and KELLY cells treated with imide analogues; type: cell-based, human; details: 1 μM, 5 h
# How it was run: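 MOLT4 or Kelly cells given 1 μM compound or DMSO, 5 h. PBS-washed pellets snap-frozen, lysed in 8 M urea, 50 mM NaCl, 50 mM EPPS pH 8.5 with inhibitors by bead beating; Bradford quantitation. 50 μg protein reduced, alkylated, methanol/chloroform precipitated; LysC (1:50, 12 h, room temperature) then trypsin (1:50, 6 h, 37 °C). C18-desalted, LC–MS. Abundances scaled; limma statistics.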
smiles,measurement,setting,value
N#Cc1ccc(O[C@H]2CC[C@H](NC(=O)c3ccc(N4CCC(CN5CCN(c6cc7c(cc6F)C(=O)N(C6CCC(=O)NC6=O)C7=O)CC5)CC4)nn3)CC2)cc1Cl (some centres unmarked) [ARV110],"BRET signal, ternary complex formation between CRBN and ZFP91",[1],reduced ternary complex formation with off-target ZFP91
Cc1cc(Nc2ncc(Cl)c(Nc3ccccc3S(=O)(=O)C(C)C)n2)c(OC(C)C)cc1C1CCN(CC(=O)NCCNc2cccc3c2C(=O)N(C2CCC(=O)NC2=O)C3=O)CC1 (centres unmarked) [MS4078],degradation of ZF degron-tagged eGFP (off-target ZF degradation),[2],had a high level of off-target ZF degradation
same,off-target degradation of endogenous ZFP91 (immunoblot),ZFP91 [3],off-target degradation of endogenous ZF protein ZFP91
same,degradation of SALL4 (global proteomics),SALL4,induced degradation of SALL4
same,degradation of ALK (global proteomics),ALK,induced degradation of ALK
same,off-target degradation of endogenous ZFP91 (immunoblot),ZFP91 [4],off-target degradation of endogenous ZF proteins ZFP91
same,off-target degradation of endogenous ZFP91 (immunoblot),ZFP91 [5],off-target degradation of endogenous ZF proteins ZFP91
"Nc1ccc2c(c1)C(=O)N(C1CCC(=O)NC1=O)C2=O (centres unmarked) [compound 8, 5-aminothalidomide]",degradation of endogenous ZFP91 and IKZF3 (immunoblot),ZFP91 and IKZF3,decrease in overall degradation potency as compared to pomalidomide
CC[C@H](C(=O)N1CCCC[C@H]1C(=O)O[C@H](CCc1ccc(OC)c(OC)c1)c1ccccc1OCC(=O)NCCCCCCOc1cccc2c1C(=O)N(C1CCC(=O)NC1=O)C2=O)c1cc(OC)c(OC)c(OC)c1 (some centres unmarked) [dTAG-13],off-target degradation of endogenous ZFP91 (immunoblot),ZFP91 [3],off-target degradation of endogenous ZF protein ZFP91
Nc1cccc2c1C(=O)N(C1CCC(=O)NC1=O)C2=O (centres unmarked) [pomalidomide],degradation of ZF degron-tagged eGFP (off-target ZF degradation),[2],degraded all 12 ZF degrons that are sensitive to it in a dose-dependent manner
same,degradation of ZF proteins and other off-targets (global proteomics),[6],triggered the degradation of several ZF proteins
